# Measured values reported in ChEMBL document CHEMBL1764971, “7-azabicyclo[2.2.1]heptane as a structural motif to block mutagenicity of nitrosamines” (Bioorg Med Chem, 2011).
# Tests used:
# Salmonella typhimurium [1] = assay: Mutagenic activity in Salmonella Typhimurium TA100 assessed as number of revertants after 44 hrs by Ames test in presence of rat liver S9 fraction; assay type: toxicity, organism-based; settings: salmonella enterica subsp. enterica serovar typhimurium, s9, 44 h
# Procedure, shortened: (§1)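 Pre-incubation Ames method. Compound at 0.03, 0.06, 0.13, 0.25 or 0.5 mg in DMSO, mixed with 0.5 mL rat liver S9 mix (P450s plus NADPH-regenerating system) and 0.1 mL tester-strain culture. Shaken 30 min at 37 °C, then top agar added and poured onto minimal-glucose agar. Revertant colonies counted after 44 h at 37 °C. Duplicate plates, experiments repeated at least twice; mean of duplicates.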
# Salmonella typhimurium [2] = assay: Mutagenic activity in Salmonella Typhimurium TA98 assessed as number of revertants after 44 hrs by Ames test; assay type: toxicity, organism-based; settings: salmonella enterica subsp. enterica serovar typhimurium
# Procedure, shortened: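 Pre-incubation Ames method without metabolic activation. Compound at 0.03, 0.06, 0.13, 0.25 or 0.5 mg in DMSO, mixed with 0.5 mL 0.1 M sodium phosphate buffer (pH 7.4) and 0.1 mL tester-strain culture. Shaken 30 min at 37 °C, then plated in top agar on minimal-glucose agar. Colonies counted after 44 h at 37 °C. Duplicate plates, at least two experiments; mean of duplicates.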
# Salmonella typhimurium [3] = assay: Mutagenic activity in Salmonella Typhimurium TA98 assessed as number of revertants after 44 hrs by Ames test in presence of rat liver S9 fraction; assay type: toxicity, organism-based; settings: salmonella enterica subsp. enterica serovar typhimurium, s9, 44 h; procedure, shortened: as §1
# Salmonella typhimurium [4] = assay: Cytotoxicity against Salmonella Typhimurium TA98 in presence of rat liver S9 fraction; assay type: organism-based; settings: salmonella enterica subsp. enterica serovar typhimurium
# Salmonella typhimurium [5] = assay: Cytotoxicity against Salmonella Typhimurium TA98; assay type: organism-based; settings: salmonella enterica subsp. enterica serovar typhimurium
Structure (SMILES),Activity (Salmonella typhimurium [1]),Activity (Salmonella typhimurium [2]),Activity (Salmonella typhimurium [3]),Activity (Salmonella typhimurium [4]),Activity (Salmonella typhimurium [5])
COC(=O)C1C(C(=O)OC)C2c3ccccc3C1N2N=O (stereo unspecified),Non-toxic,Non-toxic,Non-toxic,,
COc1cc2c(cc1OC)C1CCC2N1N=O,Toxic,Toxic,Toxic,,
O=NN1C2C=CC1c1cc([N+](=O)[O-])ccc12 (stereo unspecified),Toxic,Toxic,Toxic,,
COCC12CCC(C(C(=O)OC)C1)N2N=O (stereo unspecified),Non-toxic,Non-toxic,Non-toxic,,
O=NN1C2CCC1c1ccccc12,Non-toxic,Non-toxic,Non-toxic,,
CCOC(=O)CCN1C(=O)C2C(C1=O)C1c3ccccc3C2N1N=O (stereo unspecified),Non-toxic,Non-toxic,Non-toxic,,
CN1C(=O)[C@@H]2C3c4ccccc4C([C@@H]2C1=O)N3N=O,Non-toxic,Non-toxic,Non-toxic,,
O=NN1CCCC1,Toxic,Non-toxic,Toxic,,
COC(=O)C1C(C(=O)OC)C2CCC1N2N=O (stereo unspecified),Non-toxic,Non-toxic,Non-toxic,,
O=NN1Cc2ccccc2C1,Toxic,Non-toxic,Toxic,,
O=NN1C2c3ccccc3C1C1C(=O)N(c3ccccc3)C(=O)C12 (stereo unspecified),Non-toxic,Non-toxic,Non-toxic,Non-toxic,Toxic
O=NN1C2CC(O)C1c1ccccc12 (stereo unspecified),Non-toxic,Non-toxic,Non-toxic,,
O=NN1C2CC(O)C1c1ccc([N+](=O)[O-])cc12 (stereo unspecified),Toxic,Toxic,Toxic,,
O=NN1C2CCC1c1cc([N+](=O)[O-])ccc12 (stereo unspecified),Non-toxic,Non-toxic,Non-toxic,,
COC(=O)C1CC2(COCc3ccccc3)CCC1N2N=O (stereo unspecified),Non-toxic,Non-toxic,Non-toxic,,
O=NN1C2c3ccccc3C1C(C(F)(F)F)C2C(F)(F)F (stereo unspecified),Non-toxic,Non-toxic,Non-toxic,,
COC(=O)C1CC2c3ccccc3C1N2N=O (stereo unspecified),Non-toxic,Non-toxic,Non-toxic,,
O=NN1C2CCC1CC2,Non-toxic,Non-toxic,Non-toxic,,
